ChEMBL document CHEMBL1133624, “Benzothiadiazine dioxide dibenzyl derivatives as potent human cytomegalovirus inhibitors: synthesis and comparative molecular field analysis” (J Med Chem, 2000)

How the values were obtained:
Human betaherpesvirus 5 = assay: Concentration required to reduce viral plaque formation by Human Cytomegalovirus (HCMV) (strain AD-169) in MRC-5 cells; format: functional, organism-based; settings: Human betaherpesvirus 5, MRC5
MRC5 = assay: Concentration required to reduce MRC-5 cell growth by 50%; format: functional; settings: Homo sapiens
Summary of the method: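 MRC-5 fibroblasts seeded at 5 × 10³ cells/well, left to proliferate 24 h, then exposed to different concentrations of test compound (duplicate). After 3 days at 37 °C in 5% CO₂, cell number counted with a Coulter counter.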

**Q.** With `O=C1c2ccccc2N(Cc2ccc(Cl)c(Cl)c2)S(=O)(=O)N1Cc1ccc(Cl)c(Cl)c1` as the compound, how does the IC50 (Human betaherpesvirus 5) read?
**A.** Its IC50 is 15 µM.

**Q.** What about the CC50 (MRC5) of the same compound?
**A.** Its CC50 is over 48 µM.

**Q.** Which results are given for `Cc1ccc(CN2c3ccccc3C(=O)N(Cc3ccccc3)S2(=O)=O)cc1`?
**A.** IC50 (Human betaherpesvirus 5): 2.5 µM; CC50 (MRC5): > 63 µM

**Q.** For `N#Cc1ccc(CN2c3ccccc3C(=O)N(Cc3ccccc3)S2(=O)=O)cc1`, which IC50 (Human betaherpesvirus 5) is on record?
**A.** Its IC50 is 8 µM.

**Q.** What about the CC50 (MRC5) of the same compound?
**A.** Its CC50 is over 62 µM.

**Q.** `O=S1(=O)N=C(OCc2ccccc2)c2ccccc2N1Cc1ccccc1` was tested. Which IC50 (Human betaherpesvirus 5) did it give?
**A.** The IC50 was 7.9 µM.

**Q.** And the CC50 (MRC5)?
**A.** Its CC50 is over 66 µM.

**Q.** With `O=C1c2ccccc2N(CCc2ccccc2)S(=O)(=O)N1Cc1ccccc1` as the compound, how does the IC50 (Human betaherpesvirus 5) read?
**A.** The IC50 was 7.6 µM.

**Q.** And the CC50 (MRC5)?
**A.** The CC50 was over 64 µM.

**Q.** `O=S1(=O)N=C(OCc2ccccc2)c2ccccc2N1Cc1ccc(Cl)c(Cl)c1` was tested. Which IC50 (Human betaherpesvirus 5) did it give?
**A.** Its IC50 is 26 µM.

**Q.** And the CC50 (MRC5)?
**A.** The CC50 was over 56 µM.

**Q.** How did the IC50 (Human betaherpesvirus 5) turn out when `O=C1c2ccccc2N(Cc2ccc(Cl)cc2)S(=O)(=O)N1Cc1ccc(Cl)cc1` was run?
**A.** Its IC50 is 3.3 µM.

**Q.** And the CC50 (MRC5)?
**A.** Its CC50 is over 56 µM.

**Q.** Which IC50 (Human betaherpesvirus 5) does the source give for `COc1ccc(CN2c3ccccc3C(OCc3ccccc3)=NS2(=O)=O)cc1` here?
**A.** Its IC50 is 61 µM.

**Q.** And the CC50 (MRC5)?
**A.** The CC50 was over 61 µM.

**Q.** What does the source list for `C#CCCN1c2ccccc2C(=O)N(Cc2ccccc2)S1(=O)=O`?
**A.** IC50 (Human betaherpesvirus 5): 76.6 µM; CC50 (MRC5): 77 µM

**Q.** Which IC50 (Human betaherpesvirus 5) does the source give for `Cc1ccc(CN2c3ccccc3C(OCc3ccccc3)=NS2(=O)=O)cc1` here?
**A.** The IC50 was 10 µM.

**Q.** What about the CC50 (MRC5) of the same compound?
**A.** Its CC50 is over 63 µM.

**Q.** What does the source list for `O=C1c2ccccc2N(Cc2cccnc2)S(=O)(=O)N1Cc1ccccc1`?
**A.** IC50 (Human betaherpesvirus 5): 13.1 µM; CC50 (MRC5): 66 µM

**Q.** Which results are given for `Nc1nc2c(ncn2COC(CO)CO)c(=O)[nH]1` [GANCICLOVIR]?
**A.** IC50 (Human betaherpesvirus 5): 5.9 µM; CC50 (MRC5): > 98 µM

**Q.** Which results are given for `O=C1c2ccccc2N(Cc2ccc(C(F)(F)F)cc2)S(=O)(=O)N1Cc1ccc(C(F)(F)F)cc1`?
**A.** IC50 (Human betaherpesvirus 5): 15 µM; CC50 (MRC5): > 48 µM

**Q.** With `N#Cc1ccc(CN2c3ccccc3C(OCc3ccccc3)=NS2(=O)=O)cc1` as the compound, how does the IC50 (Human betaherpesvirus 5) read?
**A.** Its IC50 is 29 µM.

**Q.** What about the CC50 (MRC5) of the same compound?
**A.** The CC50 was over 62 µM.

**Q.** `O=C1c2ccccc2N(Cc2ccc(C(F)(F)F)cc2)S(=O)(=O)N1Cc1ccccc1` was tested. Which IC50 (Human betaherpesvirus 5) did it give?
**A.** Its IC50 is 3.3 µM.

**Q.** And the CC50 (MRC5)?
**A.** Its CC50 is over 56 µM.

**Q.** What does the source list for `O=C1c2ccccc2N(Cc2ccc([N+](=O)[O-])cc2)S(=O)(=O)N1Cc1ccc([N+](=O)[O-])cc1`?
**A.** IC50 (Human betaherpesvirus 5): 53 µM; CC50 (MRC5): > 53 µM

**Q.** What does the source list for `O=C1c2ccccc2N(Cc2cccc(Cl)c2)S(=O)(=O)N1Cc1ccccc1`?
**A.** IC50 (Human betaherpesvirus 5): 3.6 µM; CC50 (MRC5): > 60 µM

**Q.** With `COc1ccc(CN2C(=O)c3ccccc3N(Cc3ccc(OC)cc3)S2(=O)=O)cc1` as the compound, how does the IC50 (Human betaherpesvirus 5) read?
**A.** Its IC50 is 57 µM.

**Q.** And the CC50 (MRC5)?
**A.** Its CC50 is over 57 µM.

**Q.** Which results are given for `Cc1ccc(C(=O)CN2c3ccccc3C(=O)N(Cc3ccccc3)S2(=O)=O)cc1`?
**A.** IC50 (Human betaherpesvirus 5): 2.8 µM; CC50 (MRC5): > 59 µM

**Q.** With `CC(C)CN1c2ccccc2C(=O)N(Cc2ccccc2)S1(=O)=O` as the compound, how does the IC50 (Human betaherpesvirus 5) read?
**A.** The IC50 was 14.5 µM.

**Q.** What about the CC50 (MRC5) of the same compound?
**A.** Its CC50 is 72 µM.

**Q.** How did the IC50 (Human betaherpesvirus 5) turn out when `O=C(CN1c2ccccc2C(=O)N(Cc2ccccc2)S1(=O)=O)c1ccccc1` was run?
**A.** Its IC50 is 24.6 µM.

**Q.** And the CC50 (MRC5)?
**A.** The CC50 was over 61 µM.

**Q.** How did the IC50 (Human betaherpesvirus 5) turn out when `O=C1c2ccccc2N(Cc2ccccc2)S(=O)(=O)N1Cc1ccccc1Cl` was run?
**A.** The IC50 was 12 µM.

**Q.** And the CC50 (MRC5)?
**A.** Its CC50 is over 60 µM.

**Q.** How did the IC50 (Human betaherpesvirus 5) turn out when `O=C1c2ccccc2N(Cc2ccccc2-c2ccccc2)S(=O)(=O)N1Cc1ccccc1` was run?
**A.** Its IC50 is 44 µM.

**Q.** And the CC50 (MRC5)?
**A.** The CC50 was over 55 µM.

**Q.** What does the source list for `O=[N+]([O-])c1ccc(COC2=NS(=O)(=O)N(Cc3ccc([N+](=O)[O-])cc3)c3ccccc32)cc1`?
**A.** IC50 (Human betaherpesvirus 5): 53 µM; CC50 (MRC5): > 53 µM

**Q.** Which IC50 (Human betaherpesvirus 5) does the source give for `O=C1c2ccccc2N(Cc2ccc(Cl)cc2)S(=O)(=O)N1Cc1ccccc1` here?
**A.** Its IC50 is 3.6 µM.

**Q.** What about the CC50 (MRC5) of the same compound?
**A.** The CC50 was over 60 µM.

**Q.** How did the IC50 (Human betaherpesvirus 5) turn out when `O=C1c2ccccc2N(CCCc2ccccc2)S(=O)(=O)N1Cc1ccccc1` was run?
**A.** The IC50 was 18.4 µM.

**Q.** And the CC50 (MRC5)?
**A.** Its CC50 is over 57 µM.

**Q.** Which IC50 (Human betaherpesvirus 5) does the source give for `O=C1c2ccccc2N(Cc2ccccc2)S(=O)(=O)N1Cc1ccc(Cl)cc1` here?
**A.** Its IC50 is 6 µM.

**Q.** And the CC50 (MRC5)?
**A.** The CC50 was over 60 µM.

**Q.** `O=S1(=O)N=C(OCc2ccc(Cl)c(Cl)c2)c2ccccc2N1Cc1ccc(Cl)c(Cl)c1` was tested. Which IC50 (Human betaherpesvirus 5) did it give?
**A.** The IC50 was 48 µM.

**Q.** And the CC50 (MRC5)?
**A.** The CC50 was over 48 µM.

**Q.** How did the IC50 (Human betaherpesvirus 5) turn out when `O=C1c2ccccc2N(Cc2ccc([N+](=O)[O-])cc2)S(=O)(=O)N1Cc1ccccc1` was run?
**A.** The IC50 was 8 µM.

**Q.** And the CC50 (MRC5)?
**A.** Its CC50 is over 59 µM.

**Q.** For `COc1ccc(CN2c3ccccc3C(=O)N(Cc3ccccc3)S2(=O)=O)cc1`, which IC50 (Human betaherpesvirus 5) is on record?
**A.** The IC50 was 7 µM.

**Q.** And the CC50 (MRC5)?
**A.** The CC50 was over 61 µM.

**Q.** For `O=C1c2ccccc2N(Cc2ccccc2)S(=O)(=O)N1Cc1ccccc1`, which IC50 (Human betaherpesvirus 5) is on record?
**A.** The IC50 was 5.3 µM.

**Q.** And the CC50 (MRC5)?
**A.** The CC50 was over 66 µM.

**Q.** With `O=S1(=O)N=C(OCc2ccc(C(F)(F)F)cc2)c2ccccc2N1Cc1ccc(C(F)(F)F)cc1` as the compound, how does the IC50 (Human betaherpesvirus 5) read?
**A.** The IC50 was 23 µM.

**Q.** And the CC50 (MRC5)?
**A.** The CC50 was over 48 µM.

**Q.** For `COc1ccc(CCN2c3ccccc3C(=O)N(Cc3ccccc3)S2(=O)=O)cc1`, which IC50 (Human betaherpesvirus 5) is on record?
**A.** Its IC50 is 4 µM.

**Q.** And the CC50 (MRC5)?
**A.** Its CC50 is over 59 µM.

**Q.** `O=C1c2ccccc2N(Cc2cccc3ccccc23)S(=O)(=O)N1Cc1ccccc1` was tested. Which IC50 (Human betaherpesvirus 5) did it give?
**A.** Its IC50 is 11.6 µM.

**Q.** And the CC50 (MRC5)?
**A.** Its CC50 is over 58 µM.

**Q.** For `O=C1c2ccccc2N(Cc2ccccc2Cl)S(=O)(=O)N1Cc1ccccc1`, which IC50 (Human betaherpesvirus 5) is on record?
**A.** Its IC50 is 4.8 µM.

**Q.** What about the CC50 (MRC5) of the same compound?
**A.** Its CC50 is over 60 µM.

**Q.** With `O=C1c2ccccc2N(Cc2ccc(Cl)c(Cl)c2)S(=O)(=O)N1Cc1ccccc1` as the compound, how does the IC50 (Human betaherpesvirus 5) read?
**A.** The IC50 was 4 µM.

**Q.** And the CC50 (MRC5)?
**A.** The CC50 was over 56 µM.

**Q.** Which IC50 (Human betaherpesvirus 5) does the source give for `COc1ccc(C(=O)CN2c3ccccc3C(=O)N(Cc3ccccc3)S2(=O)=O)cc1` here?
**A.** Its IC50 is 3.2 µM.

**Q.** And the CC50 (MRC5)?
**A.** Its CC50 is over 57 µM.

**Q.** For `O=C1c2ccccc2N(CC2CCCCC2)S(=O)(=O)N1Cc1ccccc1`, which IC50 (Human betaherpesvirus 5) is on record?
**A.** Its IC50 is 15.6 µM.

**Q.** What about the CC50 (MRC5) of the same compound?
**A.** Its CC50 is over 65 µM.

**Q.** With `O=C1c2ccccc2N(Cc2ccc(-c3ccccc3)cc2)S(=O)(=O)N1Cc1ccc(-c2ccccc2)cc1` as the compound, how does the IC50 (Human betaherpesvirus 5) read?
**A.** Its IC50 is 47 µM.

**Q.** What about the CC50 (MRC5) of the same compound?
**A.** The CC50 was over 47 µM.

**Q.** For `O=C1c2ccccc2N(Cc2ccccc2Cl)S(=O)(=O)N1Cc1ccccc1Cl`, which IC50 (Human betaherpesvirus 5) is on record?
**A.** The IC50 was 33 µM.

**Q.** What about the CC50 (MRC5) of the same compound?
**A.** The CC50 was over 56 µM.

**Q.** How did the IC50 (Human betaherpesvirus 5) turn out when `O=S1(=O)N=C(OCc2ccc(-c3ccccc3)cc2)c2ccccc2N1Cc1ccc(-c2ccccc2)cc1` was run?
**A.** The IC50 was 47 µM.

**Q.** And the CC50 (MRC5)?
**A.** The CC50 was over 47 µM.
